Source: ChEMBL document CHEMBL3734675, “Synthesis, antimycobacterial and antibacterial activity of fluoroquinolone derivatives containing an 3-alkoxyimino-4-(cyclopropylanimo)methylpyrrolidine moiety” (2015)
In brackets after ≈: the same amount, converted by molar mass.

Legend:
Format in all cases: functional
Streptococcus pneumoniae = assay: Antibacterial activity against methicillin-resistant Streptococcus pneumoniae ATCC 19615 after 18 to 24 hrs by two-fold serial dilution method
In short: (§1)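 Agar media, standard twofold serial dilution. MIC is the lowest concentration giving complete inhibition of bacterial growth after incubation at 35 °C for 18–24 h. Ciprofloxacin and levofloxacin were run as comparators.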

Klebsiella pneumoniae [1] = assay: Antibacterial activity against Klebsiella pneumoniae 14-4 after 18 to 24 hrs by two-fold serial dilution method
In short: (§2)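 Twofold serial dilution in agar media against Gram-positive and Gram-negative strains. Plates incubated at 35 °C for 18–24 h. MIC read as the lowest compound concentration giving complete inhibition of bacterial growth.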

Escherichia coli [2] = assay: Antibacterial activity against Escherichia coli ATCC 25922 after 18 to 24 hrs by two-fold serial dilution method; in short: as §2
Escherichia coli [3] = assay: Antibacterial activity against extended-spectrum beta-lactamase producing Escherichia coli 14-1 after 18 to 24 hrs by two-fold serial dilution method; in short: as §2
Staphylococcus aureus [4] = assay: Antibacterial activity against methicillin-sensitive Staphylococcus aureus 14-4 after 18 to 24 hrs by two-fold serial dilution method; in short: as §2
Pseudomonas aeruginosa [5] = assay: Antibacterial activity against Pseudomonas aeruginosa 14-16 after 18 to 24 hrs by two-fold serial dilution method; in short: as §2
Enterococcus faecium [6] = assay: Antibacterial activity against Enterococcus faecium 14-5 after 18 to 24 hrs by two-fold serial dilution method; in short: as §2
Enterococcus faecalis [7] = assay: Antibacterial activity against Enterococcus faecalis 14-1 after 18 to 24 hrs by two-fold serial dilution method; in short: as §2
Pseudomonas aeruginosa [8] = assay: Antibacterial activity against Pseudomonas aeruginosa 14-9 after 18 to 24 hrs by two-fold serial dilution method; in short: as §2
Pseudomonas aeruginosa [9] = assay: Antibacterial activity against Pseudomonas aeruginosa ATCC 27853 after 18 to 24 hrs by two-fold serial dilution method; in short: as §2
Staphylococcus aureus [10] = assay: Antibacterial activity against methicillin-resistant Staphylococcus aureus 14-4 after 18 to 24 hrs by two-fold serial dilution method; in short: as §1
Klebsiella pneumoniae [11] = assay: Antibacterial activity against Klebsiella pneumoniae 14-2 after 18 to 24 hrs by two-fold serial dilution method; in short: as §2
[12] = system: Staphylococcus epidermidis; assay: Antibacterial activity against methicillin-resistant Staphylococcus epidermidis 14-21 after 18 to 24 hrs by two-fold serial dilution method; in short: as §1
Klebsiella pneumoniae [13] = assay: Antibacterial activity against Klebsiella pneumoniae 14-1 after 18 to 24 hrs by two-fold serial dilution method; in short: as §2
Enterococcus faecium [14] = assay: Antibacterial activity against Enterococcus faecium 14-2 after 18 to 24 hrs by two-fold serial dilution method; in short: as §2
Escherichia coli [15] = assay: Antibacterial activity against extended-spectrum beta-lactamase producing Escherichia coli 14-2 after 18 to 24 hrs by two-fold serial dilution method; in short: as §2
[16] = system: Staphylococcus epidermidis; assay: Antibacterial activity against methicillin-resistant Staphylococcus epidermidis 14-37 after 18 to 24 hrs by two-fold serial dilution method; in short: as §1
Enterococcus faecium [17] = assay: Antibacterial activity against Enterococcus faecium 14-6 after 18 to 24 hrs by two-fold serial dilution method; in short: as §2
Enterococcus faecalis [18] = assay: Antibacterial activity against Enterococcus faecalis 14-2 after 18 to 24 hrs by two-fold serial dilution method; in short: as §2
Escherichia coli [19] = assay: Antibacterial activity against Escherichia coli 14-1 after 18 to 24 hrs by two-fold serial dilution method; in short: as §2
[20] = system: Staphylococcus epidermidis; assay: Antibacterial activity against methicillin-sensitive Staphylococcus epidermidis 14-2 after 18 to 24 hrs by two-fold serial dilution method; in short: as §2
[21] = system: Staphylococcus epidermidis; assay: Antibacterial activity against methicillin-resistant Staphylococcus epidermidis 14-39 after 18 to 24 hrs by two-fold serial dilution method; in short: as §1
[22] = system: Mycobacterium tuberculosis; assay: Antimycobacterial activity against Mycobacterium tuberculosis H37Rv ATCC 27294 incubated for 7 days by microplate Alamar Blue assay; conditions: H37Rv ATCC 27294, 168 h
In short: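 Fluorescence read-out. MIC is the lowest concentration that reduces fluorescence by at least 90% relative to the mean of replicate bacterium-only controls. Isoniazid and rifampicin were included as reference drugs.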

Pseudomonas aeruginosa [23] = assay: Antibacterial activity against Pseudomonas aeruginosa 14-15 after 18 to 24 hrs by two-fold serial dilution method; in short: as §2
Klebsiella pneumoniae [24] = assay: Antibacterial activity against extended-spectrum beta-lactamase producing Klebsiella pneumoniae 14-18 after 18 to 24 hrs by two-fold serial dilution method; in short: as §2
[25] = system: Staphylococcus epidermidis; assay: Antibacterial activity against methicillin-resistant Staphylococcus epidermidis 14-22 after 18 to 24 hrs by two-fold serial dilution method; in short: as §1
Staphylococcus aureus [26] = assay: Antibacterial activity against methicillin-sensitive Staphylococcus aureus 14-3 after 18 to 24 hrs by two-fold serial dilution method; in short: as §2
Staphylococcus aureus [27] = assay: Antibacterial activity against methicillin-resistant Staphylococcus aureus 14-5 after 18 to 24 hrs by two-fold serial dilution method; in short: as §1
Klebsiella pneumoniae [28] = assay: Antibacterial activity against extended-spectrum beta-lactamase producing Klebsiella pneumoniae 14-19 after 18 to 24 hrs by two-fold serial dilution method; in short: as §2
Klebsiella pneumoniae [29] = assay: Antibacterial activity against Klebsiella pneumoniae 14-3 after 18 to 24 hrs by two-fold serial dilution method; in short: as §2
Klebsiella pneumoniae [30] = assay: Antibacterial activity against extended-spectrum beta-lactamase producing Klebsiella pneumoniae 14-17 after 18 to 24 hrs by two-fold serial dilution method; in short: as §2
Escherichia coli [31] = assay: Antibacterial activity against Escherichia coli 14-2 after 18 to 24 hrs by two-fold serial dilution method; in short: as §2
Pseudomonas aeruginosa [32] = assay: Antibacterial activity against Pseudomonas aeruginosa 14-14 after 18 to 24 hrs by two-fold serial dilution method; in short: as §2
Staphylococcus aureus [33] = assay: Antibacterial activity against methicillin-sensitive Staphylococcus aureus 14-1 after 18 to 24 hrs by two-fold serial dilution method; in short: as §2
Staphylococcus aureus [34] = assay: Antibacterial activity against Staphylococcus aureus CMCC 26003 after 18 to 24 hrs by two-fold serial dilution method; in short: as §2

Question: What does the source list for `CO/N=C1/CN(c2nc3c(cc2F)c(=O)c(C(=O)O)cn3C2CC2)CC1CNC1CC1` (stereo not given)?
Answer: MIC (Streptococcus pneumoniae): 4 µg/mL (≈ 9.31 µM); MIC (Klebsiella pneumoniae [1]): > 128 µg/mL; MIC (Escherichia coli [2]): 0.5 µg/mL (≈ 1.16 µM); MIC (Escherichia coli [3]): 16 µg/mL (≈ 37.3 µM); MIC (Staphylococcus aureus [4]): 8 µg/mL (≈ 18.6 µM); MIC (Pseudomonas aeruginosa [5]): 32 µg/mL (≈ 74.5 µM); MIC (Enterococcus faecium [6]): 16 µg/mL (≈ 37.3 µM); MIC (Enterococcus faecalis [7]): 64 µg/mL (≈ 149 µM); MIC (Pseudomonas aeruginosa [8]): 8 µg/mL (≈ 18.6 µM); MIC (Pseudomonas aeruginosa [9]): 16 µg/mL (≈ 37.3 µM); MIC (Staphylococcus aureus [10]): > 128 µg/mL; MIC (Klebsiella pneumoniae [11]): 128 µg/mL (≈ 298 µM); MIC [12]: 16 µg/mL (≈ 37.3 µM); MIC (Klebsiella pneumoniae [13]): 128 µg/mL (≈ 298 µM); MIC (Enterococcus faecium [14]): 32 µg/mL (≈ 74.5 µM); MIC (Escherichia coli [15]): > 128 µg/mL; MIC [16]: 32 µg/mL (≈ 74.5 µM); MIC (Enterococcus faecium [17]): 32 µg/mL (≈ 74.5 µM); MIC (Enterococcus faecalis [18]): 0.5 µg/mL (≈ 1.16 µM); MIC (Escherichia coli [19]): > 128 µg/mL; MIC [20]: > 128 µg/mL; MIC [21]: 16 µg/mL (≈ 37.3 µM); MIC90 [22]: 0.44 µg/mL (≈ 1.02 µM); MIC (Pseudomonas aeruginosa [23]): 32 µg/mL (≈ 74.5 µM); MIC (Klebsiella pneumoniae [24]): 16 µg/mL (≈ 37.3 µM); MIC [25]: 16 µg/mL (≈ 37.3 µM); MIC (Staphylococcus aureus [26]): 4 µg/mL (≈ 9.31 µM); MIC (Staphylococcus aureus [27]): 8 µg/mL (≈ 18.6 µM); MIC (Klebsiella pneumoniae [28]): 32 µg/mL (≈ 74.5 µM); MIC (Klebsiella pneumoniae [29]): 128 µg/mL (≈ 298 µM); MIC (Klebsiella pneumoniae [30]): 16 µg/mL (≈ 37.3 µM); MIC (Escherichia coli [31]): > 128 µg/mL; MIC (Pseudomonas aeruginosa [32]): 32 µg/mL (≈ 74.5 µM); MIC (Staphylococcus aureus [33]): 8 µg/mL (≈ 18.6 µM); MIC (Staphylococcus aureus [34]): < 8 ng/mL
